Screening results as filed in PubChem.
T cell HTS – modulates CD8 T cell binding to vesicles | 330,000 tested, 0.068% active | AID 2052 | 2C CD8+ T cell-vesicle binding, flow cytometry; hits give low values | response (vesicle binding), % at 7 µM;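 active = response, share of CD8 T cells binding vesicles, and their 90th percentile fluorescence all below set limits, cut at about 80% in these data, passing the limit was not always enough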;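 note: values below 100% mean blocked vesicle binding to the CD8+ T cells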
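System: murine 2C transgenic CD8+ T lymphocytes; also added: QL9-loaded Drosophila micro-vesicles; times: binding 1.5 h at 37 °C; measured by: flow cytometry, PE anti-B7-1 (FL2) versus Alexa647 anti-CD8 (FL8), PFA-fixed; control set: Peptide-free naked vesicles (low) and QL9 vesicles with 0.7% DMSO vehicle (high)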
SKN-1 block – C. elegans SKN-1 inhibition | 360,000 tested, 0.49% active | C. elegans VP596 Pgst-4::GFP/RFP ratio, acrylamide-induced, 24 h | inhibition, % at 21.8 µM;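 active = interference check ratio from 0.5 to 1.5 plus GFP to RFP signal ratio inhibition reaching or exceeding a fixed threshold, cut at about 30% in these data, passing the limit was not always enough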
GRK2 aptamer HTS – blocks RNA aptamer binding to human GRK2 | P25098 | bead flow cytometry, FAM-aptamer displacement from GRK2 | inhibition of aptamer binding, % at 10 µM | 330,000 tested, 0.59% active | AID 488847;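 active = inhibition of aptamer binding above 40%, roughly 3 SD of noise, on plates passing a quality check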;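 note: median bead fluorescence of bound FAM aptamer so fluorescent compounds give negative values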
Myeloid diff MLP – myeloid differentiation induction; calls only at 10 µM; ER-HoxA9 myeloid progenitors, lysozyme-GFP differentiation, flow cytometry; 360,000 tested, 1% active;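 active = normalized GFP-positive differentiation at or above the plate's own cutoff, the solvent-only control mean plus 3 SD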;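 note: cells exposed to compound for four days before flow analysis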
Rin1-Abl PPI inh – human Rin1-Abl interaction inhibition; P00519+Q13671; TR-FRET Rin1/Abl binding, biochemical; inhibition, % at 7.35 µM; 360,000 tested, 0.4% active; in the data active = inhibition above about 5%, passing the limit was not always enough
Rce1 inh – yeast Ras-converting enzyme inhibition. Q03530. 290,000 tested, 0.27% active. AID 2563. yeast membranes, quenched prenylated peptide cleavage fluorescence. calls only;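 active = fall in fluorescence gain of 50% or more versus controls, with final raw signal at or below 3038400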;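 note: plate controls were neutral control wells for no effect and wells lacking membranes for full effect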
Target sequence (Q03530 whole entry, looked up): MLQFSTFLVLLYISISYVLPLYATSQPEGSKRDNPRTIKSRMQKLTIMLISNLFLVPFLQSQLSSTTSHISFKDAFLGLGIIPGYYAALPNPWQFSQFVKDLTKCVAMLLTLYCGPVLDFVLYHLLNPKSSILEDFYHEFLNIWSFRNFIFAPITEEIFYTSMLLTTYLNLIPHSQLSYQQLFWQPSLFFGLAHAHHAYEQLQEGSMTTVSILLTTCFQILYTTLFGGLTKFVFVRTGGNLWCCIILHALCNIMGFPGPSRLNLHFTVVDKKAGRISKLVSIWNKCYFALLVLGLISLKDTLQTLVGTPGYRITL
Myeloid diff – compounds promoting myeloid differentiation; AID 651706; shares compounds with Myeloid diff MLP; ER-HoxA9 myeloid progenitors, GFP/Mac1 double-positive flow; 2,300 tested, 2% active; calls only;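 active = share of green or green-and-red cells above 9 and 9% in run 1 or 4 and 3% in run 2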
GFP autofluor – flagged as fluorescent in myeloid differentiation counter-screen; shares compounds with Myeloid diff MLP; 2,300 tested, 7.4% active; fluorescence response, % (concentration not given with the values); ER-HoxA9 myeloid progenitors, no estrogen, GFP autofluorescence flow cytometry; vehicle wells 0%, positive control 100%;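 active = over 5% cells positive for green fluorescent reporter, or over 2% positive for both it and APC stain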;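 note: range taken on the double positive population between DMSO and positive control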
Numbers without * were called inactive; i = inactive; nt = no result shown; + = active, no number. Only some compounds are listed: those with a hit (about 2.6% of all), similar ones and a draw of the others.

SMILES	T cell HTS	SKN-1 block	GRK2 aptamer HTS	Myeloid diff MLP	Rin1-Abl PPI inh	Rce1 inh	Myeloid diff	GFP autofluor
Oc1ccc(/C=N/NC(=S)Nc2cccnc2)cc1	80	10	1	i	-2	i	i	0
CCCNS(=O)(=O)c1cccc(C(=O)NC2CCCc3ccccc32)c1 (centres undefined)	300	19	0	i	-2	i	i	0
O=C(O)/C=C/C(=O)N1Cc2cc3ccccc3nc2C1	189	5	0	i	0	i	nt	nt
Cc1ccc2nc(NC(=O)CSCC(=O)OCC(=O)c3ccccc3)sc2c1	223	-10	0	+	-3	i	i	0
COc1ccc(-n2nc(C(=O)NCC(=O)NCCCN3CCN(C)CC3)c3ccccc3c2=O)cc1	380	-1	4	i	0	i	nt	nt
CCc1ccc(NC2CC(=O)N(c3ccc(OC)cc3OC)C2=O)cc1 (centres undefined)	209	-7	2	i	0	nt	i	1
COc1ccc(Cn2c(C)nc3c(c2=O)c2nc4ccccc4nc2n3Cc2ccco2)cc1	nt	-3	nt	i	-1	nt	i	0
N/C(=N\OCc1ccc([N+](=O)[O-])cc1)c1ccncc1	351	11	4	i	2	i	nt	nt
COc1ccc(CN(C(=O)c2ccco2)c2ccc(C)c(C)c2)cc1	421	4	0	+	0	i	i	0
CCc1nnc(NC(=O)CC23CC4CC(CC(Br)(C4)C2)C3)s1	327	7	1	i	-2	i	nt	nt
Cc1ccc(NC(=O)CSCC(=O)NCc2cccc(C(F)(F)F)c2)cc1	866	23	1	+	1	i	i	0
N#Cc1ccccc1S(=O)(=O)N1CCN(Cc2cc3c(cc2Br)OCCO3)CC1	nt	3	nt	i	3	nt	nt	nt
C[C@@H]1CN([C@@H](C)CO)C(=O)CCCn2cc(nn2)CO[C@H]1CN(C)S(=O)(=O)c1ccc(Oc2ccccc2)nc1	nt	9	nt	i	-4	nt	nt	nt
Cc1cc(C)c2cc3c(N)c(C(=O)Nc4c(C)[nH]c(=O)[nH]c4=O)sc3nc2c1	258	10	0	+	-7	i	i	4
Cc1ccc(S(=O)(=O)Nc2cccc(-c3cn4ccsc4n3)c2)cc1	358	24	0	i	1	i	i	1
COc1cccc(OC)c1NC(=O)Cn1nc(-c2ccc3c(c2)OCCO3)ccc1=O	488	5	0	nt	-4	i	nt	nt
C=CC[C@H](CC(=O)NCCO)C(=O)N[C@H](COC(=O)[C@H](CC=C)CC(=O)OC(C)(C)C)Cc1c[nH]c2ccccc12	460	-5	2	i	2	nt	nt	nt
Cc1ccc(NC(=O)CNC(=O)c2ccc(OC(F)F)cc2)cc1S(=O)(=O)N1CCCCCC1	nt	-4	nt	i	3	nt	nt	nt
C=CCNc1nc2c(c(=O)n(C)c(=O)n2C)n1Cc1ccc(F)cc1	543	5	0	i	-3	i	i	1
O=C(NNC(=O)c1cccnc1Cl)c1ccc(F)cc1	275	12	0	i	0	i	nt	nt
CCCc1[nH]n(-c2ccc(F)cc2)c(=O)c1C=Nc1cccc(F)c1	312	-3	0	i	-2	i	i	2
COc1ccc(S(=O)(=O)NCCC(=O)NC2CCCCC2C)cc1[N+](=O)[O-] (centres undefined)	169	19	8	i	0	nt	nt	nt
Cc1nnc(SCCn2c(N(C)Cc3ccccc3)nc3c2c(=O)[nH]c(=O)n3C)s1	522	15	1	+	3	i	i	0
COc1ccc(C(=O)N[C@H](C(=O)Nc2cccc(S(=O)(=O)N3CCOCC3)c2)C(C)C)cc1	nt	6	nt	+	1	nt	i	0
COc1ccc(/C=N/NC(=O)c2ccc(CN3c4cccc5cccc(c45)S3(=O)=O)cc2)cc1	300	8	0	i	-2	i	nt	nt
SMILES	T cell HTS	SKN-1 block	GRK2 aptamer HTS	Myeloid diff MLP	Rin1-Abl PPI inh	Rce1 inh	Myeloid diff	GFP autofluor
COC[C@@H]1CCCN1c1ccc2c(c1)O[C@@H](COCc1ccccc1)CN([C@H](C)c1ccccc1)S2(=O)=O	nt	1	nt	i	nt	nt	nt	nt
CCOc1cc(CNc2ccc(Br)cc2)cc(Br)c1OCC(=O)NC(C)(C)C	132	-5	2	nt	-1	i	i	0
CN1CCCN(C(=O)c2cccc3ccccc23)CC1	150	-6	2	i	-1	i	nt	nt
O=C1CCC(C(=O)OCC(=O)N2N=C3/C(=C/c4ccccc4)CCCC3C2c2ccccc2)N1 (centres undefined)	506	14	0	i	-2	i	nt	nt
CC(C)Oc1ccc(C(=O)NCCCNC(=O)c2cccnc2)cc1	511	-12	0	i	4	i	nt	nt
COc1ccc(COc2ncnc3ccc(Br)cc23)cc1F	146	1	1	i	0	i	nt	nt
COc1cccc(-c2nc(CS(=O)CC(=O)NC3CCCCC3)c(C)o2)c1 (centres undefined)	680	-13	3	i	0	i	nt	nt
CCOc1ccc(-c2n[nH]c(=S)c3ccccc23)cc1	197	-3	6	i	-3	i	nt	nt
Cc1nc(-c2ccccc2)sc1-c1n[nH]c(=S)n1C	342	3	2	i	-1	i	nt	nt
Cc1ccc(NC(=O)COC(=O)CN2C(=O)NC3(CCCC3)C2=O)cc1F	295	-9	0	i	5	nt	i	1
COc1ccc(-n2nnnc2SCC(=O)Nc2nnc(C)s2)cc1	218	3	0	+	-1	i	i	1
CC(=O)c1ccc(COC(=O)Cc2ccc([N+](=O)[O-])cc2)cc1	211	-1	0	i	1	i	nt	nt
Cc1cc(O)ccc1-c1cc(C(=O)NCc2ccc(F)cc2)[nH]n1	nt	-4	nt	i	-4	nt	nt	nt
O=C(Nc1cccc(S(=O)(=O)N2CCCCC2)c1)c1ccc2c(=O)n3c(nc2c1)CCCCC3	231	10	0	i	-4	i	i	0
O=C(Cc1n[nH]c(=O)c2ccccc12)Nc1ccc(-c2nnc3n2CCCCC3)cc1	414	-2	0	i	6	i	nt	nt
Cc1cc(Nc2ccccc2)nc(NCc2ccccc2)n1	300	5	0	i	1	i	nt	nt
